Screens (PubChem)
Sampled rows, rich in hits. Any-hit rate of the full collection: about 2.2%.
APJ agonist: agonists of human apelin receptor APJ, primary screen, CHO-K1 cells, PathHunter beta-arrestin, luminescence; 0% DMSO wells, 100% apelin; activation, % at 20 µM; 0.11% of 330,000 active; AID 2520, 2010;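 active = activation more than six SD over the plate average, tested at 20 µM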
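Assay system: CHO-K1 cells stably expressing ProLink-tagged human APJ and arrestin–beta-gal acceptor. Compound dosing: 20 µM single point, 1% DMSO. Times: 16-18 h seeding, 90 min dark compound exposure, 60 min detection. Detection: beta-gal luminescence. Evaluation: APJ–arrestin association signal. Controls: negative DMSO alone, positive Apelin-13 at 10 nM.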
APJ antagonist: antagonists of human apelin receptor APJ, primary screen, CHO-K1 cells, beta-arrestin complementation, luminescence. P35414. inhibition, % at 20 µM. 0.32% of 330,000 active. AID 2521, 2010;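 active = inhibition above about 40% at 20 µM, limit read from the data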;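 note: cells challenged with 10 nM apelin-13 agonist together with compound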
EBI2 block: EBI2 receptor antagonists, beta-arrestin recruitment, primary screen, cell-based, luminescence, 7a,25-OHC stimulation, uHTS | 7a,25-OHC stimulated | inhibition, % at 5 µM | 0.81% of 360,000 active | AID 651636, 2012; in the data active = inhibition above about 38%;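 note: enzyme fragment complementation signal reports receptor beta-arrestin coupling in cells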
Target sequence (P32249 whole entry, looked up, the tested form may be a part): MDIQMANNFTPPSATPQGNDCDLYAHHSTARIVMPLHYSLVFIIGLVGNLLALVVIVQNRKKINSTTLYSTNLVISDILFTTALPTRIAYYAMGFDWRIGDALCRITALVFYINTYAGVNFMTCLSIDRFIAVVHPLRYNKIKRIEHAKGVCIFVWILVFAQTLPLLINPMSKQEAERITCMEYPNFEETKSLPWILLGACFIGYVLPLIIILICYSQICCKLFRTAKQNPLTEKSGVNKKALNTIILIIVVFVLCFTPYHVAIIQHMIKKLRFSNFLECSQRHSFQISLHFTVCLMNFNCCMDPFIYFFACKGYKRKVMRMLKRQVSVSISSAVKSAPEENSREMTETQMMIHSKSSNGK
m5-HT2A agonist: mouse Htr2a agonists via beta-arrestin recruitment, primary screen, cell-based, luminescence; 5-hydroxytryptamine receptor 2A (Mus musculus), P35363; activation, % at 7.6 µM; CHO-K1 mHTR2A beta-arrestin complementation; percent of 30 µM serotonin response; 0.66% of 360,000 active;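 active = activation above a run cutoff, the mean activation of all tested compounds plus 3 SD, cut at about 14% in these data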
CCR6 antagonist: CCR6 receptor antagonists, primary screen, cell-based, CHO-K1, luminescence, beta-arrestin, uHTS | C-C chemokine receptor type 6 (Homo sapiens), P51684 | 0.49% of 340,000 active | AID 493098, 2011 | CHO-K1 CCR6 PathHunter beta-arrestin, CCL20-stimulated | inhibition, % at 20 µM;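 active = compounds whose inhibition of the agonist-driven luminescence signal at 20 µM reaches about 50%, limit read from the data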;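 note: cells stimulated with CCL20 at 14 nM final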
CXCR6 block: CXCR6 receptor inhibitors, primary screen, cell-based, beta-arrestin, luminescence, CHO-K1 PathHunter, 1536-well. C-X-C chemokine receptor type 6 (Homo sapiens), O00574. inhibition, % at 20 µM. 0.36% of 360,000 active. AID 602244, 2012; in the data active = inhibition above about 34%, passing the limit was not always enough;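 note: antagonist mode with CXCL16 agonist at 10 nM final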
Target sequence (O00574 whole entry, looked up): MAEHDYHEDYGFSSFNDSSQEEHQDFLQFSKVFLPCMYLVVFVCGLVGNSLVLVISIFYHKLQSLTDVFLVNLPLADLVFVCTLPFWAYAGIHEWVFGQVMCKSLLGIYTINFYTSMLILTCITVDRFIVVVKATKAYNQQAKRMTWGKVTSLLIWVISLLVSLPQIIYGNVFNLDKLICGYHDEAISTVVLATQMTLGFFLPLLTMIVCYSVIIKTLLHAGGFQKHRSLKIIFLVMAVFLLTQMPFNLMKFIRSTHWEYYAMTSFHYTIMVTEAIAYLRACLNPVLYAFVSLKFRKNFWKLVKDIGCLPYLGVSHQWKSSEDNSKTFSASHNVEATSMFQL
EBI2 antag conf: EBI2 antagonist hit retest, beta-arrestin, confirmation, cell-based, single concentration, luminescence, 7a,25-OHC stimulation. shares compounds with EBI2 block. 7a,25-OHC antagonism. inhibition, % at 5 µM. 29% of 2,400 active. AID 651997, 2013;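 active = inhibition of at least 50%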
EBI2 agonist: EBI2 agonist activity of antagonist hits, confirmation, counter-screen for EBI2 antagonist project, cell-based, single concentration, agonist mode, luminescence. 2,400 tested, under 10 active. AID 652000, 2013. shares compounds with EBI2 block. EBI2-expressing cells, 60 min; 0% vehicle, 100% 7α,25-dihydroxycholesterol control. activation, % at 5 µM;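 active = activation of at least 50%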
bGal cs: E. coli beta-galactosidase enzyme inhibition, confirmation, counter-screen for EBI2 antagonist project, biochemical, luminescence, single concentration | shares compounds with EBI2 block | purified beta-galactosidase, luminescent Galacton Star, 15 min | inhibition, % at 5 µM | 1% of 2,400 active | AID 652176, 2013;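 active = replicate-average signal at least 3 plate SD below neutral wells, shown as high inhibition, flagging enzyme-inhibiting false positives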;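 note: higher means stronger loss of beta-gal luminescence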
Of the large screens only hits and unclear results are named; the others gave an inactive call (follow-up assays come after a bar, where shown).

COc1ccc(-c2nnc(SCc3nnc(-c4ccc(Cl)cc4)o3)n2-c2ccccc2)cc1	EBI2 block 74 | EBI2 antag conf inactive | EBI2 agonist inactive | bGal cs inactive
CC1=C(C(=O)OCc2ccccc2)C(c2cccc(Br)c2)NC(=O)N1 (stereo not given)	none
CCOC(=O)Cc1ccc(Nc2nc(NCCOC)nc3ccsc23)cc1	none (no result: APJ agonist, APJ antagonist, CCR6 antagonist)
O=S(=O)(Cc1cc(Sc2ccc(Cl)cc2)nc(-c2ccccc2)n1)c1ccccc1	none
CN(C)S(=O)(=O)c1ccc(C(=O)NCCSc2ccc(Br)cc2)cc1	EBI2 block 65.2 | EBI2 antag conf inactive | EBI2 agonist inactive | bGal cs inactive
COC(=O)[C@]12CCCCC=C1N(CCc1ccc(OC)c(OC)c1)C(=O)[C@H](CC(=O)NCCc1ccccc1OC)C2	none (no result: APJ agonist, APJ antagonist, CCR6 antagonist, CXCR6 block)
Cc1sc2ncnc(N3CCC(C(=O)NNC(=O)COc4ccc(Br)cc4)CC3)c2c1C	EBI2 block 57 | EBI2 antag conf inactive | EBI2 agonist inactive | bGal cs inactive
COc1ccccc1S(=O)(=O)N(C)C[C@@H]1OCc2cnnn2CCCC(=O)N([C@H](C)CO)C[C@H]1C	none (no result: APJ agonist, APJ antagonist, CCR6 antagonist)
Nc1sc(-c2ccccc2)cc1C(=O)N1CCN(c2ccccc2)CC1	none (no result: APJ agonist, APJ antagonist, CCR6 antagonist, CXCR6 block)
CSC(=Nc1ccccc1)C(C#N)c1nc2ccccc2[nH]1 (stereo not given)	EBI2 block 57.3 | EBI2 antag conf inactive | EBI2 agonist inactive | bGal cs inactive
CC(=O)N1CCn2c3c(c4cc(C)ccc42)CCCC31 (stereo not given)	none
COC(=O)C1CCN(C(=O)/C=C/c2ccc(OC)cc2)CC1	EBI2 block 87 | EBI2 antag conf 76 | EBI2 agonist inactive | bGal cs inactive
CC(=NNC(=O)c1ccncc1)c1cccc(Br)c1	none (no result: APJ agonist, APJ antagonist)
O=[N+]([O-])c1c(NCCO)cc(N2CCCCCC2)c2nonc12	none
O=C(c1cc(Cl)cc(Cl)c1)N1CCC2CC1c1cc(N3CCCCC3)ccc12 (stereo not given)	none (no result: APJ agonist, APJ antagonist, CCR6 antagonist)
COc1cc2c(cc1NC(=S)NC(=O)/C=C/c1ccco1)oc1ccccc12	EBI2 block 55 | EBI2 antag conf 51 | EBI2 agonist inactive | bGal cs inactive
CC(=O)N(C)c1ccc(N=C2C(=O)Nc3ccccc32)cc1	none (no result: APJ agonist, APJ antagonist)
Cn1c(-c2c(N)n(CCCc3ccccc3)c3nc4ccccc4nc23)nc2ccccc21	none (no result: APJ agonist, APJ antagonist)
CC(C)(C)SC(=O)C[C@@H]1NS(=O)(=O)OC2CCCCC21 (stereo not given in full)	none
COc1cc(-c2nnc(SCc3c(F)cccc3Cl)o2)cc(OC)c1OC	EBI2 block 41.6 | EBI2 antag conf inactive | EBI2 agonist inactive | bGal cs inactive
COc1cc(C2OC(=O)C3C(c4ccc(OC(C)=O)c(OC)c4)OC(=O)C23)ccc1OC(C)=O (stereo not given)	EBI2 block 62 | EBI2 antag conf inactive | EBI2 agonist inactive | bGal cs inactive
c1ccc(-c2nnc3oc(-c4cccs4)nn23)cc1	none (no result: APJ agonist, APJ antagonist, CCR6 antagonist)
OC(c1ccc(F)cc1)c1nc(-c2cccc(F)c2)cs1 (stereo not given)	none (no result: APJ agonist, APJ antagonist, CCR6 antagonist)
Cc1ccc(/C=C/C(=O)N2CCN(Cc3ccccc3)CC2)o1	none
CC[C@H]1O[C@H](C)CC2=C1C(=O)OC(C)(C)O2	none (no result: APJ agonist, APJ antagonist, CCR6 antagonist)
CCOC(=O)Nc1ccc(C(=O)/C=C/c2ccccc2)cc1	EBI2 block 63.0 | EBI2 antag conf inactive | EBI2 agonist inactive | bGal cs inactive
COc1ccc(OCCNC(=O)c2ccc3nc(C)c(N(C)Cc4ccc(NC(C)=O)cc4)n3c2)cc1	EBI2 block 55 (no result: APJ agonist, APJ antagonist, CCR6 antagonist) | EBI2 antag conf inactive | EBI2 agonist inactive | bGal cs inactive
O=S(=O)(c1cccnc1)N1CCCC(Nc2ccc(F)c(F)c2)C1 (stereo not given)	none (no result: APJ agonist, APJ antagonist, CCR6 antagonist)
COC(=O)C1=C(C(=O)OC)C(C(=O)OC)C(C(=O)OC)C(C(=O)OC)(C(=O)OC)C(C(=O)OC)=C1C(=O)OC (stereo not given)	none (no result: APJ agonist, APJ antagonist, CCR6 antagonist)
COc1ccc(-n2cc(-c3ccccc3)[nH]c2=S)cc1	EBI2 block 74 | EBI2 antag conf inactive | EBI2 agonist inactive | bGal cs inactive
c1ccc(OCCNc2nc(NCC3CC3)nc3cc(-c4ccccc4)sc23)cc1	EBI2 block 68 (no result: APJ agonist, APJ antagonist, CCR6 antagonist) | EBI2 antag conf 62 | EBI2 agonist inactive | bGal cs inactive
O=C(NCc1ccccc1)c1ccc(C(=O)NCc2ccccc2)cc1	EBI2 block 47 (no result: APJ agonist, APJ antagonist) | EBI2 antag conf inactive | EBI2 agonist inactive | bGal cs inactive
O=C(c1cc2ccccc2o1)N1CCN(Cc2ccc3c(c2)OCO3)CC1	EBI2 block 70 | EBI2 antag conf inactive | EBI2 agonist inactive | bGal cs inactive
Cc1cc(Cl)ccc1Oc1ncnc2oc(-c3ccccc3)cc12	EBI2 block 53 | EBI2 antag conf inactive | EBI2 agonist inactive | bGal cs inactive
Cc1ccccc1-c1nnc(-c2ccc(Br)cc2)o1	none
COc1ccc(C(C)=O)cc1COC(=O)C1CCN(C(=O)c2ccc(Cl)cc2)CC1	EBI2 block 77 | EBI2 antag conf inactive | EBI2 agonist inactive | bGal cs inactive
Cc1ccc(CNC(=O)/C(C#N)=C/c2ccc(C)s2)cc1	EBI2 block 51 | EBI2 antag conf inactive | EBI2 agonist inactive | bGal cs inactive
CC(C)c1ccc(/C=C/C(=O)N2CCOCC2)cc1	none
CCCc1ccc2ccc3ccccc3c2n1	none (no result: APJ agonist, APJ antagonist, CCR6 antagonist)
Cc1ccc(NC(=O)c2ccc(OCc3c(C)noc3C)cc2)cc1C	EBI2 block 53 | EBI2 antag conf inactive | EBI2 agonist inactive | bGal cs inactive
O=C(CSc1nc2c(cnn2-c2ccc(F)cc2)c(=O)[nH]1)N1CCOCC1	none
COc1ccccc1N1CCN(S(=O)(=O)CCNC(=O)/C=C/c2ccc3c(c2)OCO3)CC1	EBI2 block 78.3 (no result: APJ agonist, APJ antagonist, CCR6 antagonist) | EBI2 antag conf 59.3 | EBI2 agonist inactive | bGal cs inactive
